Reference: ChEMBL document CHEMBL1154400, “Pharmacokinetics of single- and multiple-dose oral clarithromycin in soft tissues determined by microdialysis” (Antimicrob Agents Chemother, 2007)

What was measured:
[1] = Ratio of AUC (0 to 24 hrs) in human interstitial-space fluid of subcutaneous adipose tissue to free AUC (0 to 24 hrs) in human plasma at 500 mg, po bid
Homo sapiens [2] = assay: Free Cmax in human plasma at 500 mg, po, bid for 3 to 5 days; assay type: ADME, organism-based; settings: in vivo
Outline: (§1)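 Free plasma concentrations obtained by applying each volunteer's measured protein binding to total plasma concentrations, measured by HPLC after the 250 mg single dose or the 500 mg b.i.d. steady-state dose, with sampling over 8 h.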

[3] = AUC (0 to 8 hrs) in fasting human plasma at 250 mg, po; assay type: ADME, organism-based; set-up: dose 250 mg, time < 8 hr, route oral
Outline: (§2)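 Healthy male volunteers aged 25-37 y, fasting; single oral 250 mg tablet after 60-min probe equilibration. Microdialysis probes in skeletal muscle and subcutaneous adipose tissue, perfused with Ringer's at 1.5 µl/min; dialysate and antecubital venous blood sampled every 20 min to 4 h, then every 30 min to 8 h. HPLC assay. Interstitial concentration = 100 x Cdialysate/recovery.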

[4] = Total clearance in fasting human plasma at 250 mg, po; assay type: ADME, organism-based
[5] = Tmax in fasting human interstitial-space fluid of skeletal muscle at 250 mg, po; assay type: ADME, organism-based, Muscle tissue
Outline: as §2

[6] = Tmax in fasting human plasma unbound fraction at 250 mg, po; assay type: ADME, organism-based
Outline: as §1

[7] = Tmax in human plasma unbound fraction at 500 mg, po, bid for 3 to 5 days; assay type: ADME, organism-based
Outline: as §1

[8] = Cmax in human plasma at 500 mg, po, bid for 3 to 5 days; assay type: ADME, organism-based; set-up: dose 500 mg, route oral
Outline: (§3)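 Oral clarithromycin 500 mg b.i.d. for 3-5 days, starting 12 h after a single 250 mg dose; last dose given supervised on the morning of day 2 after a baseline blood draw and a 2-h trough dialysate. Sampling as on day 1: microdialysis of muscle and adipose tissue plus venous plasma over 8 h, HPLC. Dialysate concentrations corrected for individual recovery.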

[9] = Tmax in human plasma at 500 mg, po, bid for 3 to 5 days; assay type: ADME, organism-based
Outline: as §3

[10] = Terminal half life in fasting human plasma at 250 mg, po; assay type: ADME, organism-based; settings: read-out: beta t1/2 (converted)
Outline: as §2

[11] = Protein binding in human plasma at 250 mg, po; assay type: ADME, organism-based; settings: read-out: PPB (converted)
Outline: (§4)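 Plasma ultrafiltration done for each volunteer on samples taken 80 and 180 min post-dose, after both the single dose and at steady state. 300 µl aliquots spun through 5,000-MW-cutoff regenerated-cellulose filters at 5,000 x g, 30 min, ambient temperature. Ultrafiltrate concentrations corrected for 5% mean membrane binding. Binding (%) = 100 - 100 x Cultrafiltrate corr/Cplasma total.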

[12] = AUC (0 to 8 hrs) in fasting human interstitial-space fluid of subcutaneous adipose tissue at 250 mg, po; assay type: ADME, organism-based
Outline: as §2

Homo sapiens [13] = assay: Free AUC (0 to 8 hrs) in fasting human plasma at 250 mg, po; assay type: ADME, organism-based; settings: in vivo
Outline: as §1

[14] = Tmax in fasting human interstitial-space fluid of subcutaneous adipose tissue at 250 mg, po; assay type: ADME, organism-based
Outline: as §2

Homo sapiens [15] = assay: Free AUC (0 to 24 hrs) in fasting human plasma at 250 mg, po; assay type: ADME, organism-based; settings: in vivo
[16] = Terminal half life in fasting human interstitial-space fluid of skeletal muscle at 250 mg, po; assay type: ADME, organism-based, Muscle tissue; settings: read-out: beta t1/2 (converted)
Outline: as §2

[17] = AUC (0 to 8 hrs) in human plasma at 500 mg, po, bid for 3 to 5 days; assay type: ADME, organism-based; set-up: dose 500 mg, time < 8 hr, route oral
Outline: as §3

[18] = Tmax in human interstitial-space fluid of skeletal muscle at 500 mg, po, bid for 3 to 5 days; assay type: ADME, organism-based, Muscle tissue
Outline: as §3

[19] = Terminal half life in fasting human interstitial-space fluid of subcutaneous adipose tissue at 250 mg, po; assay type: ADME, organism-based; settings: read-out: beta t1/2 (converted)
Outline: as §2

[20] = Cmax in fasting human interstitial-space fluid of skeletal muscle at 250 mg, po; assay type: ADME, organism-based, Muscle tissue; set-up: dose 250 mg, route oral
Outline: as §2

[21] = Drug uptake in human Skeletal muscles assessed as in vivo drug recovery by microdialysis; assay type: ADME, organism-based, Muscle tissue
Outline: (§5)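 Retrodialysis after the 8-h sampling: clarithromycin 5 mg/liter added to the Ringer's perfusate (1.5 µl/min). Recovery (%) = 100 - 100 x Cdialysate/Cperfusate, taken as the mean of two measurements per subject, in muscle and adipose tissue probes.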

[22] = Cmax in fasting human interstitial-space fluid of subcutaneous adipose tissue at 250 mg, po; assay type: ADME, organism-based
Outline: as §2

Homo sapiens [23] = assay: Free Cmax in fasting human plasma at 250 mg, po; assay type: ADME, organism-based; settings: in vivo
Outline: as §1

[24] = Protein binding in human plasma at 500 mg, po bid for 3 to 5 days; assay type: ADME, organism-based; settings: read-out: PPB (converted)
Outline: as §4

[25] = Cmax in fasting human plasma at 250 mg, po; assay type: ADME, organism-based; set-up: dose 250 mg, route oral
Outline: as §2

[26] = Drug uptake in human adipose tissue assessed as in vivo drug recovery by microdialysis; assay type: ADME, organism-based
Outline: as §5

[27] = AUC (0 to 24 hrs) in human plasma at 500 mg, po, bid for 3 to 5 days; assay type: ADME, organism-based; set-up: time < 24 hr, dose 500 mg, route oral
Outline: as §3

[28] = Terminal half life in human plasma at 500 mg, po, bid for 3 to 5 days; assay type: ADME, organism-based; settings: read-out: beta t1/2 (converted)
Outline: as §3

Homo sapiens [29] = assay: Volume of distribution at steady state in human plasma at 500 mg, po, bid for 3 to 5 days; assay type: ADME, organism-based; settings: in vivo
Outline: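 Healthy male volunteers (n=7, 25–37 y) took clarithromycin 500 mg orally b.i.d. for 3–5 days, with the last dose supervised. Venous blood (lithium heparin) was sampled every 20 min over 0–4 h and every 30 min over 4–8 h, and plasma was assayed by HPLC. Vss = CL × MRT, with CL = dose × F/AUC0-∞ and F taken as 55%. AUCs were calculated by the linear trapezoidal rule.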

[30] = AUC (0 to 8 hrs) in fasting human interstitial-space fluid of skeletal muscle at 250 mg, po; assay type: ADME, organism-based, Muscle tissue; set-up: time < 8 hr, dose 250 mg, route oral
Outline: as §2

[31] = AUC (0 to 24 hrs) in fasting human interstitial-space fluid of subcutaneous adipose tissue at 250 mg, po; assay type: ADME, organism-based
Outline: as §2

[32] = AUC (0 to 24 hrs) in fasting human plasma at 250 mg, po; assay type: ADME, organism-based; set-up: dose 250 mg, time < 24 hr, route oral
Outline: as §2

[33] = Cmax in human interstitial-space fluid of skeletal muscle at 500 mg, po, bid for 3 to 5 days; assay type: ADME, organism-based, Muscle tissue; set-up: dose 500 mg, route oral
Outline: as §3

[34] = Terminal half life in human interstitial-space fluid of skeletal muscle at 500 mg, po, bid for 3 to 5 days; assay type: ADME, organism-based, Muscle tissue; settings: read-out: beta t1/2 (converted)
Outline: as §3

[35] = Terminal half life in human plasma unbound fraction at 500 mg, po, bid for 3 to 5 days; assay type: ADME, organism-based; settings: read-out: beta t1/2 (converted)
Outline: as §1

[36] = Terminal half life in fasting human plasma unbound fraction at 250 mg, po; assay type: ADME, organism-based; settings: read-out: beta t1/2 (converted)
Outline: as §1

[37] = Tmax in human interstitial-space fluid of subcutaneous adipose tissue at 500 mg, po, bid for 3 to 5 days; assay type: ADME, organism-based
Outline: as §3

[38] = AUC (0 to 24 hrs) in human interstitial-space fluid of skeletal muscle at 500 mg, po, bid for 3 to 5 days; assay type: ADME, organism-based, Muscle tissue; set-up: dose 500 mg, time < 24 hr, route oral
Outline: as §3

[39] = AUC (0 to 8 hrs) in human interstitial-space fluid of subcutaneous adipose tissue at 500 mg, po, bid for 3 to 5 days; assay type: ADME, organism-based
Outline: as §3

[40] = Total clearance in human plasma at 500 mg, po, bid for 3 to 5 days; assay type: ADME, organism-based
[41] = Cmax in human interstitial-space fluid of subcutaneous adipose tissue at 500 mg, po, bid for 3 to 5 days; assay type: ADME, organism-based
Outline: as §3

[42] = Ratio of AUC (0 to 24 hrs) in fasting human interstitial-space fluid of skeletal muscle to free AUC (0 to 24 hrs) in fasting human plasma at 250 mg, po; assay type: ADME, organism-based; settings: read-out: Ratio AUC
Outline: (§6)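 AUC0-8, AUC0-12 and AUC0-24 by the linear trapezoidal rule. Values at 12 h and 24 h extrapolated as C8 x e^(-kel x t) from the 8-h concentration. At steady state, AUC0-24 = AUC0-12 x 2. Tissue-to-free-plasma ratios use free plasma AUC, from each subject's own protein binding.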

[43] = AUC (0 to 24 hrs) in human interstitial-space fluid of subcutaneous adipose tissue at 500 mg, po, bid for 3 to 5 days; assay type: ADME, organism-based
Outline: as §3

[44] = AUC (0 to 24 hrs) in fasting human interstitial-space fluid of skeletal muscle at 250 mg, po; assay type: ADME, organism-based, Muscle tissue; set-up: time < 24 hr, dose 250 mg, route oral
Outline: as §2

Homo sapiens [45] = assay: Volume of distribution at terminal phase in fasting human plasma at 250 mg, po; assay type: ADME, organism-based; settings: in vivo
Outline: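 Single oral 250 mg tablet given to fasting healthy male volunteers (n=7, 25–37 y). Venous plasma (lithium heparin) was sampled every 20 min over 0–4 h and every 30 min over 4–8 h, then analysed by reverse-phase HPLC. Vz = dose × F/(AUC0-∞ × kel), with bioavailability F set at 55%. AUC was calculated by the linear trapezoidal rule.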

Homo sapiens [46] = assay: Free AUC (0 to 24 hrs) in human plasma at 500 mg, po, bid for 3 to 5 days; assay type: ADME, organism-based; settings: in vivo
Outline: as §1

Homo sapiens [47] = assay: Free AUC (0 to 8 hrs) in human plasma at 500 mg, po, bid for 3 to 5 days; assay type: ADME, organism-based; settings: in vivo
Outline: as §1

[48] = Ratio of AUC (0 to 24 hrs) in fasting human interstitial-space fluid of subcutaneous adipose tissue to free AUC (0 to 24 hrs) in fasting human plasma at 250 mg, po; assay type: ADME, organism-based; settings: read-out: Ratio AUC
Outline: as §6

[49] = AUC (0 to 8 hrs) in human interstitial-space fluid of skeletal muscle at 500 mg, po, bid for 3 to 5 days; assay type: ADME, organism-based, Muscle tissue; set-up: dose 500 mg, time < 8 hr, route oral
Outline: as §3

[50] = Tmax in fasting human plasma at 250 mg, po; assay type: ADME, organism-based
Outline: as §2

[51] = Terminal half life in human subcutaneous interstitial-space fluid of adipose tissue at 500 mg, po, bid for 3 to 5 days; assay type: ADME, organism-based; settings: read-out: beta t1/2 (converted)
Outline: as §3

[52] = Ratio of AUC (0 to 24 hrs) in human interstitial-space fluid of skeletal muscle to free AUC (0 to 24 hrs) in human plasma at 500 mg, po bid

Kp uu [1]: 0.39
fCmax (Homo sapiens [2]): 0.58 mg/L
AUC(0-t) at 8 h [3]: 3630 ng·h/mL
CL/F [4]: 620 mL/min
Tmax [5]: 3 h
Tmax [6]: 2.6 h
Tmax [7]: 3.2 h
Cmax [8]: 2210 ng/mL
Tmax [9]: 3.2 h
half-life [10]: 1.9 h
fraction unbound [11]: 0.287
AUC(0-t) [12]: 240 ng·h/mL
fAUC (Homo sapiens [13]): 990 ng·h/mL
Tmax [14]: 3 h
fAUC (Homo sapiens [15]): 1210 ng·h/mL
half-life [16]: 3.1 h
AUC at 8 h [17]: 10600 ng·h/mL
Tmax [18]: 3.8 h
half-life [19]: 2.4 h
Cmax [20]: 80 ng/mL
Activity [21]: 54.3%
Cmax [22]: 70 ng/mL
fCmax (Homo sapiens [23]): 0.31 mg/L
fraction unbound [24]: 0.231
Cmax [25]: 1090 ng/mL
Activity [26]: 57.7%
AUC at 24 h [27]: 26800 ng·h/mL
half-life [28]: 3.7 h
Vdss (Homo sapiens [29]): 126.5 L
AUC(0-t) at 8 h [30]: 290 ng·h/mL
AUC(0-t) [31]: 350 ng·h/mL
AUC(0-t) at 24 h [32]: 4450 ng·h/mL
Cmax [33]: 230 ng/mL
half-life [34]: 3.8 h
half-life [35]: 3.7 h
half-life [36]: 1.9 h
Tmax [37]: 4 h
AUC at 24 h [38]: 2420 ng·h/mL
AUC [39]: 840 ng·h/mL
CL/F [40]: 312 mL/min
Cmax [41]: 230 ng/mL
Kp uu [42]: 0.42
AUC [43]: 2220 ng·h/mL
AUC(0-t) at 24 h [44]: 480 ng·h/mL
Vbeta (Homo sapiens [45]): 94 L
fAUC (Homo sapiens [46]): 5850 ng·h/mL
fAUC (Homo sapiens [47]): 2260 ng·h/mL
Kp uu [48]: 0.29
AUC at 8 h [49]: 920 ng·h/mL
Tmax [50]: 2.6 h
half-life [51]: 3.4 h
Kp uu [52]: 0.41
Structure (SMILES): CC[C@H]1OC(=O)[C@H](C)[C@@H](O[C@H]2C[C@@](C)(OC)[C@@H](O)[C@H](C)O2)[C@H](C)[C@@H](O[C@@H]2O[C@H](C)C[C@H](N(C)C)[C@H]2O)[C@](C)(OC)C[C@@H](C)C(=O)[C@H](C)[C@@H](O)[C@]1(C)O [CLARITHROMYCIN]
